Consider 30 molecules from ChEMBL document CHEMBL2417467, “Antiproliferative cardiac glycosides from the latex of Antiaris toxicaria” (J Nat Prod, 2013).

Activity calls are given as the source filed them. No cut-off for these calls is given here.

Assay [1] can be described thus: Cytotoxicity against human NIH-H460 cells assessed as cell viability at 50 nM after 48 hrs by MTT assay relative to control. In kind it is functional. The settings on record: NIH-H460, 48 h. In a few lines:
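NIH-H460 cells (RPMI 1640, 10% FBS, 1% L-glutamine, penicillin/streptomycin) were seeded at 1 × 10^4 cells/well and exposed to 50 nM for 48 h. MTT was then added at 0.5 mg/mL final in medium for 2 h in the dark at 37 °C. Formazan was dissolved in DMSO for 15 min at RT and read at 570 nm. Output was inhibitory rate (%).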
A general note: Formazan colour is commonly taken as a measure of viable cells.

In assay [2] the test system is NIH-H460. As to the kind of experiment: Induction of apoptosis in human NIH-H460 cells assessed as caspase-3 activation at 20 nM after 24 hrs by Western blotting analysis. In kind it is functional, cell-based. (Immunoblotting shows a protein as a band on a membrane.)
The nature of assay [3]: Induction of apoptosis in human NIH-H460 cells at 20 nM after 36 hrs by microscopic analysis relative to control. In kind it is functional. The procedure, abridged:
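NIH-H460 cells were exposed to vehicle or 20 nM in serum-free medium for up to 36 h. Detached and attached cells were pooled and stained with 50 μg/mL DAPI plus 100 μg/mL RNase A at 37 °C for 20 min. Apoptotic cells were scored by cytoplasmic shrinkage, membrane blebbing and nuclear condensation/fragmentation, and reported as % apoptotic cells.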

Assay [4] has as its system NIH-H460. As to the kind of experiment: Induction of apoptosis in human NIH-H460 cells assessed as localization of Nur77 in nucleus at 20 nM after 3 hrs by immunofluorescence microscopic analysis. The assay is classed as functional, cell-based. In a few lines: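 NIH-H460 cells on slides were treated with 20 nM for 3 h, then given MitoTracker Red (25 nM) for 15 min. Cells were permeabilised with 0.01% digitonin in PBS for 30 min and blocked with 1% BSA for 30 min. Anti-Nur77 (1:200) was applied for 3 h at RT, then FITC/Cy3 anti-rabbit IgG for 1 h. DAPI marked nuclei, and images were taken by confocal microscopy.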

Assay [5] deals with NIH-H460. As to the kind of experiment: Induction of Nur77 protein expression in human NIH-H460 cells at […] by Western blotting analysis. In kind it is functional, cell-based. The procedure, abridged: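 NIH-H460 cells were treated with vehicle or compound, either at 2.5–40 nM for 3 h or at 20 nM over a time course. Equal amounts of lysate were run on 8% SDS-PAGE and blotted to PVDF. Membranes were blocked in 5% milk/TBST and probed overnight at 4 °C with anti-Nur77 (1:1000). Bands were detected by ECL, with β-actin reprobe as loading control.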

Usually inhibition stands for the drop in the measured response relative to a control, in per cent.

Regarding `C[C@@H]1O[C@@H](O[C@H]2CC[C@]3(C)[C@H]4C[C@@H](O)[C@]5(C)[C@@H](C6=CC(=O)OC6)CC[C@]5(O)[C@@H]4CC[C@]3(O)C2)[C@H](O)[C@H](O)[C@H]1O` [ANTIOSIDE], the inhibition at 0.05 µM in assay [1] was determined as 75.7%. The same measure, in the same setting: the figure for `C[C@@H]1O[C@@H](O[C@H]2CC[C@@]3(C=O)[C@H](CC[C@@H]4[C@@H]3C[C@@H](O)[C@]3(C)[C@@H](C5=CC(=O)OC5)CC[C@]43O)C2)[C@H](O)[C@H](O)[C@H]1O` is 81.9%; for `C[C@H]1O[C@@H](O[C@H]2CC[C@@]3(CO)[C@H](CC[C@@H]4[C@@H]3C[C@@H](O)[C@]3(C)[C@@H](C5=CC(=O)OC5)CC[C@]43O)C2)[C@H](O)[C@H](O)[C@H]1O` it is 63.8%. For `C[C@H]1O[C@@H](O[C@H]2CC[C@]3(C=O)[C@H]4CC[C@]5(C)[C@@H](C6=CC(=O)OC6)CC[C@]5(O)[C@@H]4CC[C@]3(O)C2)[C@H](O)[C@H](O)[C@H]1O` [DESGLUCOCHEIROTOXIN], the inhibition at 0.05 µM in assay [1] was 76.9%. `C[C@H]1O[C@@H](O[C@H]2CC[C@]3(C)[C@H]4C[C@@H](O)[C@]5(C)[C@@H](C6=CC(=O)OC6)CC[C@]5(O)[C@@H]4CC[C@]3(O)C2)[C@H](O)[C@H](O)[C@@H]1O` [ANTIOGOSIDE]: in assay [1], the inhibition at 0.05 µM was 34.3%. On the same count and under the same terms, the figure for `C[C@H]1O[C@@H](O[C@H]2CC[C@]3(C=O)[C@H]4C[C@@H](O)[C@]5(C)[C@H](C6=CC(=O)OC6)CC[C@]5(O)[C@@H]4CC[C@]3(O)C2)[C@H](O)[C@H](O)[C@H]1O` is 9.3%. On to `C[C@@H]1O[C@H](O[C@H]2CC[C@]3(CO)[C@H]4CC[C@]5(C)[C@@H](C6=CC(=O)OC6)CC[C@]5(O)[C@@H]4CC[C@]3(O)C2)[C@H](O)[C@H](O)[C@H]1O` [CONVALLATOXOL], for which, in assay [1], the inhibition at 0.05 µM worked out at 80.7%. Regarding `C[C@@H]1O[C@H](O[C@@H]2CC[C@]3(C=O)[C@H]4CC[C@]5(C)[C@@H](C6=CC(=O)OC6)CC[C@]5(O)[C@@H]4CC[C@]3(O)C2)[C@H](O)[C@H](O)[C@H]1O` [ANTIAROSIDE C], in assay [1], the inhibition at 0.05 µM turned out to be 18.9%. On the same count and under the same terms, the value for `CO[C@H]1[C@@H](O[C@H]2CC[C@]3(C=O)[C@H]4CC[C@]5(C)[C@@H](C6=CC(=O)OC6)CC[C@]5(O)[C@@H]4CC[C@]3(O)C2)O[C@H](C)[C@@H](O)[C@H]1O` [STROPHATHOJAVOSIDE] was 65%. On to `C[C@@H]1O[C@H](O[C@H]2CC[C@]3(C=O)[C@H]4C[C@@H](O)[C@]5(C)[C@@H](C6=CC(=O)OC6)CC[C@]5(O)[C@@H]4CC[C@]3(O)C2)[C@H](O)[C@H](O)[C@H]1O`, for which the inhibition at 0.05 µM in assay [1] came to 81.4%. Still for that read-out and setting: the value for `C[C@H]1O[C@H](O[C@H]2CC[C@]3(C=O)[C@H]4C[C@@H](O)[C@]5(C)[C@@H](C6=CC(=O)OC6)CC[C@]5(O)[C@@H]4CC[C@]3(O)C2)[C@H](O)[C@H](O)[C@@H]1O` [ANTIALLOSIDE] was 70.7%. `C[C@H]1O[C@@H](O[C@@H]2CC[C@]3(C=O)[C@H]4CC[C@]5(C)[C@@H](C6=CC(=O)OC6)CC[C@]5(O)[C@@H]4CC[C@]3(O)C2)[C@H](O)[C@H](O)[C@H]1O`: the inhibition at 0.05 µM in assay [1] worked out at 6.8%. On the same count and under the same terms, the value for `C[C@H]1O[C@@H](O[C@@H]2CC[C@]3(C=O)[C@H]4C[C@@H](O)[C@]5(C)[C@@H](C6=CC(=O)OC6)CC[C@]5(O)[C@@H]4CC[C@]3(O)C2)[C@H](O)[C@H](O)[C@@H]1O` was 6.9%; that for `C[C@@H]1O[C@@H](O[C@H]2CC[C@]3(C=O)[C@H]4C[C@H](O)[C@]5(C)[C@@H](C6=CC(=O)OC6)CC[C@]5(O)[C@@H]4CC[C@]3(O)C2)[C@H](O)[C@H](O)[C@H]1O` was 82.8%. Same read-out and setting: the value for `C[C@H]1O[C@@H](O[C@H]2CC[C@@]3(C=O)[C@H](CC[C@@H]4[C@@H]3C[C@@H](O)[C@]3(C)[C@@H](C5=CC(=O)OC5)CC[C@]43O)C2)[C@H](O)[C@H](O)[C@H]1O` was 82.3%; that for `C[C@@H]1C[C@@H](O)[C@@H](O)[C@H](O[C@H]2CC[C@]3(C=O)[C@H]4C[C@@H](O)[C@]5(C)[C@@H](C6=CC(=O)OC6)CC[C@]5(O)[C@@H]4CC[C@]3(O)C2)O1` was 81.6%; that for `C[C@H]1O[C@@H](O[C@@H]2CC[C@]3(C=O)[C@H]4C[C@@H](O)[C@]5(C)[C@@H](C6=CC(=O)OC6)CC[C@]5(O)[C@@H]4CC[C@]3(O)C2)[C@H](O)[C@H](O)[C@H]1O` was 3.2%. Take `C[C@H]1O[C@@H](O[C@H]2CC[C@]3(CO)[C@H]4C[C@@H](O)[C@]5(C)[C@@H](C6=CC(=O)OC6)CC[C@]5(O)[C@@H]4CC[C@]3(O)C2)[C@H](O)[C@H](O)[C@H]1O`: the inhibition at 0.05 µM in assay [1] is 64.2%. On the same count and under the same terms, the value for `C[C@@H]1O[C@@H](O[C@H]2CC[C@@]3(CO)[C@H](CC[C@@H]4[C@@H]3CC[C@]3(C)[C@@H](C5=CC(=O)OC5)CC[C@]43O)C2)[C@H](O)[C@H](O)[C@H]1O` was 82.4%; that for `C[C@H]1O[C@@H](O[C@H]2CC[C@]3(CO)[C@H]4CC[C@]5(C)[C@@H](C6=CC(=O)OC6)CC[C@]5(O)[C@@H]4CC[C@]3(O)C2)[C@H](O)[C@H](O)[C@H]1O` [DEGLUCOCHEIROTOXOL] was 67.9%.

Take `C[C@@H]1O[C@@H](O[C@H]2CC[C@]3(C=O)[C@H]4C[C@@H](O)[C@]5(C)[C@H](C6=CC(=O)OC6)CC[C@]5(O)[C@@H]4CC[C@]3(O)C2)[C@H](O)[C@H](O)[C@H]1O`: the inhibition at 0.05 µM in assay [1] came out at 6.2%. On the same count and under the same terms, the figure for `C[C@@H]1O[C@@H](O[C@H]2CC[C@]3(C=O)[C@H]4CC[C@]5(C)[C@@H](C6=CC(=O)OC6)CC[C@]5(O)[C@@H]4CC[C@]3(O)C2)[C@H](O)[C@H](O)[C@H]1O` [CONVALLATOXIN] is 82.1%.

As to `C[C@H]1O[C@@H](O[C@H]2CC[C@]3(C(=O)O)[C@H]4C[C@@H](O)[C@]5(C)[C@@H](C6=CC(=O)OC6)CC[C@]5(O)[C@@H]4CC[C@]3(O)C2)[C@H](O)[C@H](O)[C@@H]1O`, in the assay on NIH-H460 [2], the result was inactive. Moreover, the inhibition at 0.05 µM in assay [1] is 7.8%. In assay [3], this molecule came in with an Activity of 3.4%. Besides, the outcome in the assay with NIH-H460 [4] and in the assay with NIH-H460 [5] was Active.

As for `C[C@@H]1O[C@@H](O[C@@H]2CC[C@]3(C=O)[C@H]4C[C@@H](O)[C@]5(C)[C@@H](C6=CC(=O)OC6)CC[C@]5(O)[C@@H]4CC[C@]3(O)C2)[C@H](O)[C@H](O)[C@H]1O`, the inhibition at 0.05 µM in assay [1] worked out at 6.3%. Same read-out and setting: the value for `CO[C@H]1[C@@H](O[C@H]2CC[C@]3(C=O)[C@H]4C[C@@H](O)[C@]5(C)[C@@H](C6=CC(=O)OC6)CC[C@]5(O)[C@@H]4CC[C@]3(O)C2)O[C@H](C)[C@@H](O)[C@@H]1O` [TOXICARIOSIDE B] was 71.4%; that for `C[C@@H]1O[C@@H](O[C@H]2CC[C@]3(CO)[C@H]4C[C@@H](O)[C@]5(C)[C@@H](C6=CC(=O)OC6)CC[C@]5(O)[C@@H]4CC[C@]3(O)C2)[C@H](O)[C@H](O)[C@H]1O` was 60.2%. On the same count and under the same terms, the figure for `C[C@H]1O[C@H](O[C@H]2CC[C@]3(C=O)[C@H]4C[C@@H](O)[C@]5(C)[C@@H](C6=CC(=O)OC6)CC[C@]5(O)[C@@H]4CC[C@]3(O)C2)[C@H](O)[C@H](O)[C@H]1O` is 45%. On to `C[C@]12CC[C@H]3[C@@H](CC[C@]4(O)C[C@@H](O)CC[C@]34C(=O)O[C@@H]3O[C@H](CO)[C@@H](O)[C@H](O)[C@H]3O)[C@@]1(O)CC[C@@H]2C1=CC(=O)OC1`, for which, in the assay with NIH-H460 [2], the outcome was inactive. Moreover, the inhibition at 0.05 µM in assay [1] was found to be 11.1%. This molecule also gave an Activity in assay [3] of 6.8%. Further, the result in the assay with NIH-H460 [4] and with NIH-H460 [5] was Active. For the molecule `C[C@]12CC[C@H]3[C@@H](CC[C@]4(O)C[C@@H](O)CC[C@]34CO[C@@H]3O[C@H](CO)[C@@H](O)[C@H](O)[C@H]3O)[C@@]1(O)CC[C@@H]2C1=CC(=O)OC1`, the inhibition at 0.05 µM in assay [1] came to 29.4%. Take `C[C@H]1O[C@@H](O[C@H]2CC[C@]3(C)[C@H]4C[C@@H](O)[C@]5(C)[C@@H](C6=CC(=O)OC6)CC[C@]5(O)[C@@H]4CC[C@]3(O)C2)[C@H](O)[C@H](O)[C@H]1O`: in assay [1], the inhibition at 0.05 µM amounted to 33.9%.
